We go through 57 molecules from ChEMBL document CHEMBL1128500, “Diamine and triamine analogs and derivatives as inhibitors of deoxyhypusine synthase: synthesis and biological activity” (J Med Chem, 1995).

One experiment concerns the target T1, Deoxyhypusine synthase (Rattus norvegicus, UniProt Q6AY53).
T1 sequence (Q6AY53 whole entry): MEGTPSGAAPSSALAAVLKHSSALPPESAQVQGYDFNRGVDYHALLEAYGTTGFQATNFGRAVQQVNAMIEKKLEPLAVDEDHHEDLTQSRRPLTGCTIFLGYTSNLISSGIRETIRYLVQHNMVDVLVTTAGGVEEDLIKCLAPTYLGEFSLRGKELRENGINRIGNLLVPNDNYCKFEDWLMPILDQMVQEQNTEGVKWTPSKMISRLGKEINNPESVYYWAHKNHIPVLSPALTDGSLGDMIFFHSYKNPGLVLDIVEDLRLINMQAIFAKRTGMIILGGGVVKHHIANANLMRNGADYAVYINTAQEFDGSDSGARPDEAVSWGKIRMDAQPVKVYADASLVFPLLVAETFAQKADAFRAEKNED
Briefly: In vitro IC50 value by measuring the inhibition of deoxyhypusine synthase.

In experiment [1] the target is T2, Deoxyhypusine synthase (Homo sapiens) (UniProt P49366).
T2 sequence (whole entry): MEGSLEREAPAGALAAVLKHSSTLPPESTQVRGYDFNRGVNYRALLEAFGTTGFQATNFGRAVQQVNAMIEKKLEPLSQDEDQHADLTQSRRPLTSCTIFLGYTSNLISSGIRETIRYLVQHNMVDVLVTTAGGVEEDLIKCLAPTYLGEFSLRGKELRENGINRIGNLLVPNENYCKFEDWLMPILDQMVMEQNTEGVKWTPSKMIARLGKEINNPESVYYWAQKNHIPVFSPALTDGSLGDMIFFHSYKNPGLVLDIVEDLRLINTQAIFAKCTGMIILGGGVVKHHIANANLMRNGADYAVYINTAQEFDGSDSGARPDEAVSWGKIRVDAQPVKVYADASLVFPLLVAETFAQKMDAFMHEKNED
Briefly: Effect on Hypusine formation in CHO cells at concentration 3 uM. The format is functional, cell-based. As to conditions: Cricetulus griseus.

Experiment [2] concerns CHO. The experiment in a line: Effect on spermidine uptake in CHO cells at concentration 10 uM. The format is functional. Summed up:
(§1)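 Spermidine uptake in CHO cells: total cellular radioactivity after 18 h growth with 5 μCi/mL [3H]spermidine in presence of compound, reported as percentage of untreated-cell value.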

Experiment [3] concerns the target T2, Deoxyhypusine synthase (Homo sapiens). Briefly: Effect on Hypusine formation in CHO cells at concentration 10 uM. Format: functional, cell-based. Conditions: Cricetulus griseus.
For experiment [4] the target is unchanged. Briefly: Effect on protein synthesis in CHO cells at concentration 10 uM. As to conditions: Cricetulus griseus.
Experiment [5] shares this target. The experiment in a line: Effect on protein synthesis in CHO cells at concentration 3 uM. As to conditions: Cricetulus griseus.
Experiment [6] concerns CHO. The experiment in a line: Growth inhibition was measured against CHO cell line; - indicates >100 uM. As to conditions: Cricetulus griseus. Format: functional, cell-based. The procedure, abridged: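 CHO cells grown with compound for 72 h; cellular protein measured by bicinchoninic acid method as crude growth estimate (control protein rose ~16-fold over 72 h). Symbol gives compound range halving protein versus control: ++++ <0.5, +++ 0.5-1, ++ >1-10, + >10-100, - >100 μM.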

Experiment [7] relates to CHO. The experiment in a line: Effect on spermidine uptake in CHO cells at concentration 3 uM. Format: functional, Cricetulus griseus. The procedure, abridged: as §1
The test system of experiment [8] is CHO. Briefly: Effect on hypusine synthesis in CHO cells at concentration 10 uM. The format is functional, Cricetulus griseus.

Structures are written as SMILES.

For orientation: IC50 means the midpoint of a concentration-inhibition curve. A lower IC50 goes with greater potency in that assay. As to `NCCCNOCCCN`, on Deoxyhypusine synthase, the IC50 was found to be 385 µM.
`NCCCSCCCN`: the Control in experiment [1] came to 100%; in the experiment on CHO [2], 100%; in experiment [3], 93%; in [4] it was 81%; in experiment [5], 86%. This molecule gave an IC50 against Deoxyhypusine synthase of 83 µM.
With `N=C(N)NCCCCNCCCCNC(=N)N`, the Control in [1] came to 100%; in the experiment with CHO [2], 85%; in [3], 100%; in experiment [4], 100%; in [5] it was 100%. Also, on Deoxyhypusine synthase, the IC50 turned out to be 3.2 µM.
As to `N=C(N)NCCCCCCCCN`, the 50% inhibitory concentration (IC50) on Deoxyhypusine synthase came out at 0.55 µM.
As for `NCCCCCCCCNCCCCCCCCN=C(N)N`, the Control is 36% in [1]; 80% in the experiment on CHO [2]; 27% in [3]; 22% in [4]; 20% in experiment [5].
The molecule `NCCCCCCCNCCCCCCCN` returned an IC50 against Deoxyhypusine synthase of 63 µM.
The same measure, in the same setting: for `N=C(N)CCCCCCCCCCC(=N)N` the value was more than 1000 µM; for `N#CCCNCCCCCCCNC(=N)N`, 96 µM; for `NCCCCCCCCNCCCCCCCCN`, 116 µM.
Same read-out and setting: for `NC(N)=NCCCCN=C(N)N` [ARCAINE] the value was 179 µM.
Take `N=C(N)CCCCCCCC(=N)N`: the IC50 at Deoxyhypusine synthase was determined as 120 µM. The IC50 values of the last two molecules are within 1.5-fold of each other.
Take `CCNCCCCCCCN`: the Growth inhibition entry in the experiment with CHO [6] was “Not toxic”. Moreover, the IC50 against Deoxyhypusine synthase came out at 275 µM.
With `N=C(N)NCCCCCNCCCCCNC(=N)N`, the Control in experiment [1] came out at 100%; with CHO [2] it was 95%; in [3], 100%; in experiment [4], 100%; in [5], 100%. The IC50 on Deoxyhypusine synthase was 38 µM.
As for `N=C(N)SCCCCCCSC(=N)N`, on Deoxyhypusine synthase, inhibition was half-maximal at 780 µM (IC50).
As for `N=C(N)NCCCNCCCNC(=N)N`, the Control was 98% in experiment [1], 95% in the experiment with CHO [2], 100% in experiment [3] and 80% in [5]. Moreover, the Growth inhibition result with CHO [6] is “Not toxic”. At Deoxyhypusine synthase, this molecule gave an IC50 of 182 µM.
As to `N=C(N)SCCCCCCCSC(=N)N`, the IC50 against Deoxyhypusine synthase is more than 1000 µM.
Still for that read-out and setting: for `N=C(N)NCCCCCCCCNC(=N)N` the value was 16.1 µM; for `N=C(N)NCCCCCCNC(=N)N`, 112 µM; for `[H]/N=C(/N)NCCCCCNC(=N)N`, 6.8 µM.
Same read-out and setting: for `NCCCCSCCCN` the value was 235 µM; for `N=C(N)NCCCCCCN`, 132 µM; for `N=C(N)NCCCNCCCN`, 1.2 µM.
For the molecule `CCNCCCCCCCNC(=N)N`, 9 µM corresponded to half-maximal inhibition against Deoxyhypusine synthase (IC50).
On the same count and under the same terms, for `NCCCCCCNCCCCCCN` the value was more than 1000 µM.
Turning to `NCCCNCCCN=C(N)N`, the Control in experiment [1] was found to be 50%; with CHO [2], 34%; in experiment [3], 23%; in the experiment on CHO [7], 76%; in experiment [4], 75%; in experiment [5], 77%.
`N=C(N)SCCCCCCCCSC(=N)N` yielded an IC50 against Deoxyhypusine synthase of more than 1000 µM.
Molecule `N=C(N)CCCCCCC(=N)N` had an IC50 on Deoxyhypusine synthase of more than 1000 µM.
For `N=C(N)NCCCCCCCNCCCCCCCNC(=N)N`, the Control in experiment [1] was 90%; in the experiment on CHO [2], 95%; in experiment [3] it was 74%; in [4] it was 67%; in [5], 88%. The same molecule came in with an IC50 at Deoxyhypusine synthase of 0.08 µM.
On to `N=C(N)NCCCOCCCNC(=N)N`, for which the Control (in experiment [1]; in the experiment with CHO [2]; in experiment [3]; with CHO [8]; in [5]) was 100% each time. The IC50 against Deoxyhypusine synthase was 8 µM.
Consider `NCCCCCNCCCCCN=C(N)N`, for which the Control in the experiment with CHO [2] was 74%; in [3], 92%; in experiment [4] it was 65%; in [5] it was 80%. At Deoxyhypusine synthase, the IC50 amounted to 100 µM.
For `CCNCCCCCCCN=C(N)N`, the Control in [1] stood at 76%; in the experiment with CHO [2], 95%; in [3], 36%; in experiment [4], 28%; in [5], 34%.
At Deoxyhypusine synthase, `N=C(N)CCCCCC(=N)N` yielded an IC50 of more than 1000 µM.
On the same count and under the same terms, for `N=C(N)NCCCCCCCCNCCCCCCCCN` the value was 13 µM; for `NCCCCCNCCCCCN`, more than 1000 µM.
As for `NCCCOCCCN=C(N)N`, the Control in experiment [1] turned out to be 76%; in the experiment with CHO [2] it was 95%; in [3], 20%; in experiment [4], 92%; in experiment [5], 98%.
In turn, `N=C(N)CCCCCCCCC(=N)N` registered an IC50 against Deoxyhypusine synthase of more than 1000 µM.
On the same count and under the same terms, for `N=C(N)NCCCCCCCNC(=N)N` the value was 3.4 µM; for `N=C(N)SCCCCCSC(=N)N`, more than 1000 µM.
Turning to `N=C(N)NCCCSCCCNC(=N)N`, the Control was determined as 100% in [1]; 81% with CHO [2]; 74% in experiment [3]; 60% in experiment [4]; 100% in experiment [5]. This molecule displayed an IC50 at Deoxyhypusine synthase of 21 µM.
With `N=C(N)NCCCCCCNCCCCCCN`, on Deoxyhypusine synthase, the IC50 was 74 µM. This counts as double-digit micromolar.
Consider `NCCCOCCCN`, for which the Control in experiment [1] turned out to be 100%; with CHO [2] it was 100%; in experiment [3], 100%; in [4], 85%; in [5] it was 100%. Also, the IC50 against Deoxyhypusine synthase is 13 µM.
Molecule `N=C(N)NCCCCCCCNCCCCCCCN` had an IC50 against Deoxyhypusine synthase of 0.3 µM.
With `NCCCSCCCN=C(N)N`, the Control amounted to 50% in experiment [1]; 100% with CHO [2]; 24% in experiment [3]; 25% in experiment [4]; 40% in [5]. Further, the half-maximal inhibitory concentration (IC50) against Deoxyhypusine synthase turned out to be 1.9 µM.
With `N=C(N)NCCCCCCCCNCCCCCCCCNC(=N)N` [IMINOCTADIENE], the Control in [1] is 100%; in the experiment on CHO [2], 95%; in [3] it was 100%; in experiment [4] it was 84%; in experiment [5], 100%. For the same molecule, the IC50 on Deoxyhypusine synthase was determined as 3.5 µM.
For `N=C(N)NCCCCN` [AGMATINE], it took 156 µM to reach half-maximal inhibition against Deoxyhypusine synthase (IC50).
On the same count and under the same terms, for `N=C(N)CCCCCCCCCC(=N)N` the value was more than 1000 µM.
For the molecule `NCCCCNCCCCN`, the Growth inhibition result in the experiment on CHO [6] was “Not toxic”. Moreover, the IC50 against Deoxyhypusine synthase was found to be 556 µM.
`NCCCCNCCCCN=C(N)N`: the Control in [1] came to 7%; in the experiment with CHO [2], 28%; in experiment [3], 3%; in the experiment with CHO [7] it was 64%; in experiment [4], 93%; in experiment [5], 88%. On Deoxyhypusine synthase, this molecule returned an IC50 of 0.16 µM.
As for `N=C(N)NCCCCSCCCNC(=N)N`, at Deoxyhypusine synthase, the IC50 was found to be 48 µM.
`N=C(N)NCCCCCCNCCCCCCNC(=N)N`: the Control in experiment [1] came out at 96%; in the experiment with CHO [2], 95%; in [3], 100%; in [4], 87%; in experiment [5] it was 93%. This molecule also came in with a concentration for half-maximal inhibition (IC50) at Deoxyhypusine synthase of 40 µM.
On to `NCCCNCCCN` [NORSPERMIDINE], for which the IC50 on Deoxyhypusine synthase was 41 µM.
As to `NCCCCCCCNCCCCCCCN=C(N)N`, the Control was 34% in experiment [1]; 65% in the experiment with CHO [2]; 22% in experiment [3]; 20% in experiment [4]; 24% in experiment [5].
As for `NCCCCCN=C(N)N`, half-maximal inhibition on Deoxyhypusine synthase (IC50) was put at 29 µM.
The same measure, in the same setting: for `N=C(N)NCCCOCCCN` the value was 0.7 µM; for `N=C(N)SCCCCSC(=N)N`, more than 1000 µM.
On to `N=C(N)NCCCCCCCN`, for which the Control in experiment [1] came to 0%; in the experiment on CHO [7], 100%; in [4], 50%; in experiment [5], 62%. The molecule also registered an IC50 on Deoxyhypusine synthase of 0.03 µM.
As for `NCCCCCCNCCCCCCN=C(N)N`, the Control in experiment [1] was determined as 61%; in the experiment on CHO [2], 80%; in experiment [3], 48%; in experiment [4] it was 35%; in [5], 45%.
